Screens deposited in PubChem by Broad Institute.
FN deposit inh – inhibitors of fibronectin matrix deposition, primary screen, AH1F cells, Alexa488-fibronectin fluorescence, plate reader | AH1F fibroblasts, overnight | inhibition, % at 12.6 µM | hit rate 0.086% among 350,000;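 active = mean inhibition across replicates of 30% or more, regardless of how many single replicates reach that level; inconclusive = mean under 30% yet at least half of replicates reach 30%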;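 also: positive control wells lacked labelled fibronectin entirely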
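Assay system: AH1F fibroblasts / Quantity: 10000 cells per well / Medium: DMEM plus 2% serum, read in PBS / Reagent: labelled fibronectin 24 nM / Dosing: single dose, pinned / Times: 1 h cell attachment, overnight exposure to compound and label / Signal: fluorescence, ex 485 nm, em 525 nm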
rRNA inh HTS – reduced GFP signal of wild-type E. coli, primary screen, bacterial rRNA inhibitor project, GFP/RFP fluorescence, OD600, single point. E. coli WT GFP vs humanized-ribosome RFP mutants, 24 h; active compounds read low; DMSO median 0, no signal -100. GFP signal change (wild-type ribosome), % (test concentration not listed). hit rate 1.6% among 350,000. AID 720706, 2013;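 active = significant combined selectivity score with lowered wild-type GFP, culture density cut under 30%, mutant RFP and density less affected; inactive = any of these conditions unmet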
PglD DTNB – C. jejuni PglD acetyltransferase inhibitors, primary screen, biochemical, DTNB colorimetric, single point | inhibition, % at 12.5 µM | hit rate 0.098% among 360,000 | purified PglD enzyme, DTNB colorimetric CoA detection | UDP-N-acetylbacillosamine N-acetyltransferase PglD (Campylobacter jejuni); in the data active = inhibition above about 16%, passing the limit was not always enough; inconclusive = no clear call, values can overlap the other calls
PGC1a acetyl inh – inhibitors of PGC1a acetylation signal, primary screen, cell-based, U2OS, AlphaScreen, inhibitor mode; AID 651687, 2012; inhibition, % at 15.6 µM; AlphaScreen anti-acetyl-lysine; with virally co-expressed GCN5 acetyltransferase; hit rate 0.17% among 350,000;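 active = every replicate shows inhibition of at least 40%; inconclusive = mean inhibition at least 40% but some replicate below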;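 also: 0% = neutral control wells and 100% = positive control wells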
DENV2 CPE rescue – inhibitors of DENV2 cytopathic effect, primary screen, cell-based, plate reader, single concentration; DENV2-infected cells, cytopathic effect rescue; CPE inhibition, % at 9.99 µM; hit rate 1.7% among 350,000; AID 651640, 2012; in the data active = CPE inhibition above about 20%, passing the limit was not always enough; inconclusive = no clear call, values can overlap the other calls; tested in BHK-21 cells;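 also: 0% = median of neutral control wells and 100% = median of positive control wells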
Env fusion inh – inhibitors of HIV-1 Env-driven cell-cell fusion, primary screen, HeLa-JRFL effector, CEM21 target cells, luciferase | inhibition, % at 12.3 µM | hit rate 1.1% among 360,000;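 active = mean replicate inhibition score of at least 50 and every replicate individually at or above 50; inconclusive = only one of the two criteria met; inactive = mean below 50 and not all replicates reaching 50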;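 also: 0% = plate neutral controls and 100% = maraviroc near 300 nM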
* marks the source's active call; other numbers are inactive results; [ ] = remark or other dose. This is a sample that favours compounds with a hit; in the whole collection about 3.5% have one here.

What do the screens show for `C[C@@H]1CN([C@@H](C)CO)C(=O)Cc2cc(NC(=O)Cn3cnnn3)ccc2O[C@H]1CN(C)C(=O)Nc1cccc2ccccc12`?
FN deposit inh: 0; rRNA inh HTS: 2

Results for O=C(C[C@H]1C[C@@H]2c3cc(NC(=O)C4CCC4)ccc3O[C@@H]2[C@H](CO)O1)NCc1ccc2c(c1)OCO2 ?
FN deposit inh: -6; rRNA inh HTS: -3; PglD DTNB: 0; PGC1a acetyl inh: 18; DENV2 CPE rescue: 0; Env fusion inh: -19[16.7 µM]

What do the screens show for `CCNC(=O)C[C@H]1CC[C@H]2[C@H](COc3ccc(NC(C)=O)cc3C(=O)N2C)O1`?
FN deposit inh: 5; rRNA inh HTS: 2; PglD DTNB: 4; PGC1a acetyl inh: 9; DENV2 CPE rescue: -5; Env fusion inh: -17[16.7 µM]

How did O=C(c1cnccn1)N1CC[C@H]2[C@H](CO)Nc3ccc(-c4ccccc4F)cc3[C@H]21 do in these assays?
FN deposit inh: 0; rRNA inh HTS: -3; PglD DTNB: -4; PGC1a acetyl inh: 2

Results for Cc1ccc(CNC(=O)c2ccc(Br)o2)cc1 ?
rRNA inh HTS: -18*; PglD DTNB: 5; PGC1a acetyl inh: -1; DENV2 CPE rescue: 0

How did COc1ccc(NC(=O)COC(=O)c2c(C)noc2C)cc1Cl do in these assays?
FN deposit inh: 5; rRNA inh HTS: -2; PglD DTNB: 2; PGC1a acetyl inh: -28; DENV2 CPE rescue: 39*; Env fusion inh: 10

What do the screens show for `Cc1ccc2nc(NC(=O)CN3C(=O)C4CC=CCC4C3=O)sc2c1` (stereo not given)?
FN deposit inh: -3; rRNA inh HTS: -25*; PGC1a acetyl inh: 4; DENV2 CPE rescue: -6; Env fusion inh: -23

Results for CN1C(C(=O)NCc2cccs2)=CC(c2ccc(F)cc2)=NS1(=O)=O ?
FN deposit inh: -5; rRNA inh HTS: -3; PglD DTNB: -2; PGC1a acetyl inh: -6; DENV2 CPE rescue: 1; Env fusion inh: 71*

What do the screens show for `C[C@@H]1CCCCO[C@@H](CN(C)S(=O)(=O)c2ccccc2)[C@H](C)CN([C@H](C)CO)C(=O)c2cc(NS(=O)(=O)c3ccc(F)cc3)ccc2O1`?
FN deposit inh: -3; rRNA inh HTS: -2; PglD DTNB: 0; PGC1a acetyl inh: -14; DENV2 CPE rescue: 2; Env fusion inh: 10[16.7 µM]

What do the screens show for `CC(C)OCCCn1c(=NC(=O)c2ccncc2)c(C#N)cc2c(=O)n3ccccc3nc21`?
PglD DTNB: 4; PGC1a acetyl inh: -14; Env fusion inh: -21

Results for O=C(C[C@H]1C=C[C@@H](NC(=O)c2cccc(F)c2)[C@@H](CO)O1)NCc1ccc(Oc2ccccc2)cc1 ?
rRNA inh HTS: -4; PglD DTNB: 6; PGC1a acetyl inh: 5; DENV2 CPE rescue: -4; Env fusion inh: 80*[16.7 µM]

How did COc1ccc(S(=O)(=O)Nc2ccc3c(c2)C(=O)N([C@@H](C)CO)C[C@H](C)[C@@H](CN(C)C(=O)CCCN(C)C)OCCCC[C@H](C)O3)cc1 do in these assays?
rRNA inh HTS: 2; PglD DTNB: 0; PGC1a acetyl inh: 3; DENV2 CPE rescue: -4; Env fusion inh: 9[16.7 µM]

How did CCn1c2ccccc2c2cc(/C=C(/C#N)C(N)=S)ccc21 do in these assays?
FN deposit inh: -9; rRNA inh HTS: -23; DENV2 CPE rescue: inconclusive; Env fusion inh: 57*

How did C[C@@H]1CN([C@@H](C)CO)C(=O)Cc2cc(NS(=O)(=O)c3ccccc3)ccc2O[C@H]1CN(C)CC1CCCCC1 do in these assays?
rRNA inh HTS: -2; PglD DTNB: 0; DENV2 CPE rescue: 2; Env fusion inh: 27[16.7 µM]

What do the screens show for `CC(=O)c1ccc(N2CCN(c3ccc(C(N)=O)cc3[N+](=O)[O-])CC2)cc1`?
FN deposit inh: -1; rRNA inh HTS: 9; DENV2 CPE rescue: 1; Env fusion inh: 27

Results for Cc1ccc(C(=O)NNC(=O)c2ccc3ccccc3c2O)cc1 ?
FN deposit inh: -3; rRNA inh HTS: -27*; PglD DTNB: 3; PGC1a acetyl inh: -17; DENV2 CPE rescue: -3; Env fusion inh: 3

Results for COc1ccccc1NC(=O)CCc1c(C)nc2c(-c3ccc(F)cc3)c(C)nn2c1C ?
FN deposit inh: -1; rRNA inh HTS: 15; PglD DTNB: 10; PGC1a acetyl inh: 3; DENV2 CPE rescue: -1; Env fusion inh: inconclusive

How did O=S(=O)(N[C@H]1CC[C@H](CCn2cc(-c3ccccn3)nn2)O[C@H]1CO)c1cccc(Cl)c1 do in these assays?
FN deposit inh: 10; rRNA inh HTS: -1; PglD DTNB: 4; PGC1a acetyl inh: -7; DENV2 CPE rescue: -4; Env fusion inh: 9[16.7 µM]

Results for CCNC(=S)NNC(=O)c1cc(-c2ccc(OC)cc2)nc2ccccc12 ?
FN deposit inh: -5; PglD DTNB: -8; PGC1a acetyl inh: -4; Env fusion inh: -139

What do the screens show for `C=C1C(=O)O[C@H]2C[C@H]1[C@@H](OC(C)=O)C/C(C)=C/CC/C(C)=C\CC[C@]2(C)O`?
FN deposit inh: 15; PglD DTNB: -6; PGC1a acetyl inh: -35; DENV2 CPE rescue: -18; Env fusion inh: 81*

Results for Cc1noc(C)c1NC(=O)Nc1ccc2c(c1)C(=O)N([C@H](C)CO)C[C@@H](C)[C@H](CN(C)C(=O)Nc1ccc(C(F)(F)F)cc1)OCCCC[C@H](C)O2 ?
FN deposit inh: 6; rRNA inh HTS: -1; PglD DTNB: 1; PGC1a acetyl inh: -6; DENV2 CPE rescue: -9; Env fusion inh: -9[16.7 µM]

Results for CCOC(=O)C1=CCN(S(=O)(=O)c2ccc(F)cc2)C1c1cccc(Cl)c1 (stereo not given) ?
FN deposit inh: 5; rRNA inh HTS: -10; PglD DTNB: -3; PGC1a acetyl inh: -29; DENV2 CPE rescue: 84*; Env fusion inh: 16

Results for COc1ccc(NC(=S)NNC(=S)Nc2cccc(C(F)(F)F)c2)cc1 ?
FN deposit inh: 3; rRNA inh HTS: -24*; PglD DTNB: -2; PGC1a acetyl inh: -28; DENV2 CPE rescue: -5; Env fusion inh: -1

How did O=C(Nc1ccc(F)cc1)Nc1ccc2c(c1)[C@H]1C[C@H](CC(=O)N3CCCCC3)O[C@@H](CO)[C@H]1O2 do in these assays?
FN deposit inh: -6; rRNA inh HTS: -2; PglD DTNB: 7; PGC1a acetyl inh: -1; DENV2 CPE rescue: 21*; Env fusion inh: -11[16.7 µM]

What do the screens show for `C[C@H]1CN([C@@H](C)CO)C(=O)c2cc(NC(=O)Nc3ccc(C(F)(F)F)cc3)ccc2O[C@H]1CN(C)Cc1ccncc1`?
PglD DTNB: 4; PGC1a acetyl inh: 7; DENV2 CPE rescue: 21*
